According to the M2OR odorant receptor database:
Positions count from the first letter of the chain named.

Key:
Conditions in all cases: stereoisomer not certain
[1] = tested on: T1, A0A140T8K4
T1 sequence (whole entry): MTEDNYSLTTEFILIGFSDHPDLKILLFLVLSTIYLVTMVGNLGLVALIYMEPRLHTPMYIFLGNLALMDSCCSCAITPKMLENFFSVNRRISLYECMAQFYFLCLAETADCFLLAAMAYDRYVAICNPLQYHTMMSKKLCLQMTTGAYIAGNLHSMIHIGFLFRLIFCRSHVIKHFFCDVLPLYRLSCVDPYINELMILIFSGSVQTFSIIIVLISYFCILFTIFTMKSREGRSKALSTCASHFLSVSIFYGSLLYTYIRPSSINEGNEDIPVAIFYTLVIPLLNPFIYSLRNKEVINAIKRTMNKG
Outline: (§1)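 Assay methods differ from source to source, frequently being transient luciferase assays in mammalian cell lines. For each receptor–molecule pair, the label responsive (active) applies when the original authors judged the measured signal statistically different from baseline, and non-responsive (inactive) applies otherwise.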

[2] = tested on: T2, A0A2J8MY22
T2 sequence (whole entry): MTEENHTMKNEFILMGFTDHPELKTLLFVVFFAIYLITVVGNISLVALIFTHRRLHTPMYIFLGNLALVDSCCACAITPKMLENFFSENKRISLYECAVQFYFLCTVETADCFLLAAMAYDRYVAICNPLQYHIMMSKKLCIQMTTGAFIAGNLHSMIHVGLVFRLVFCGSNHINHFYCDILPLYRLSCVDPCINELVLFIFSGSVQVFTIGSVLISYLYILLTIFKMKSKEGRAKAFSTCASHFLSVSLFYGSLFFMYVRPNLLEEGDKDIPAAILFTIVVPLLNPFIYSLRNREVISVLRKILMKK
Outline: as §1

[3] = tested on: T3, A0A2R8ZIW4
T3 sequence (whole entry): T2 sequence (whole entry) with V39I, I280V
Outline: as §1

[4] = tested on: T4, A0A3Q7SVK8
T4 sequence (whole entry): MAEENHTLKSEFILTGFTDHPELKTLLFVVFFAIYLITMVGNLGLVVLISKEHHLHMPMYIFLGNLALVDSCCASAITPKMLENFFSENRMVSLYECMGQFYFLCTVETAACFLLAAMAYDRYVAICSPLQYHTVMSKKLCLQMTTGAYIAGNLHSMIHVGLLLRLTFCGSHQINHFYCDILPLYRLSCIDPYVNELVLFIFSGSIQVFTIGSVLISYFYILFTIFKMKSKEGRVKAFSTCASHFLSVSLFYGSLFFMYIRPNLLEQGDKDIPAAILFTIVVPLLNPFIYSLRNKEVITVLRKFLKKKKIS
Outline: as §1

[5] = tested on: T5, A0A6P3DZI2
T5 sequence (whole entry): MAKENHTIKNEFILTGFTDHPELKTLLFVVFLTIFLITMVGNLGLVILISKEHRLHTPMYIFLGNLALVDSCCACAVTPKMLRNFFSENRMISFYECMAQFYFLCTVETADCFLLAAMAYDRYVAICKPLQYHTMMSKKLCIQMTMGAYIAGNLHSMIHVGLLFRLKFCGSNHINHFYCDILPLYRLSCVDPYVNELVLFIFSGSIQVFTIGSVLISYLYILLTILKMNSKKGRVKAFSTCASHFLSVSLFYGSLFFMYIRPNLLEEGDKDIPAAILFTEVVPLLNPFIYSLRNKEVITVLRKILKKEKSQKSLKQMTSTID
Outline: as §1

[6] = tested on: T6, A0A6P6H1F7
T6 sequence (whole entry): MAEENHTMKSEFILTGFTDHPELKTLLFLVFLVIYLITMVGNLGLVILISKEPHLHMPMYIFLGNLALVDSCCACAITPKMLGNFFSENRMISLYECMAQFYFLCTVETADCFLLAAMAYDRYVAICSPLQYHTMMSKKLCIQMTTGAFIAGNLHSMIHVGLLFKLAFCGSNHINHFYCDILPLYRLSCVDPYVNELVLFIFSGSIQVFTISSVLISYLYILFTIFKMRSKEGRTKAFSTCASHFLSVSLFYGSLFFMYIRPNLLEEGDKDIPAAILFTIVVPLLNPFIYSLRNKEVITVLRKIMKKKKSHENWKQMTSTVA
Outline: as §1

[7] = tested on: T7, O10A2 H43R H207R K258T
T7 sequence (whole entry): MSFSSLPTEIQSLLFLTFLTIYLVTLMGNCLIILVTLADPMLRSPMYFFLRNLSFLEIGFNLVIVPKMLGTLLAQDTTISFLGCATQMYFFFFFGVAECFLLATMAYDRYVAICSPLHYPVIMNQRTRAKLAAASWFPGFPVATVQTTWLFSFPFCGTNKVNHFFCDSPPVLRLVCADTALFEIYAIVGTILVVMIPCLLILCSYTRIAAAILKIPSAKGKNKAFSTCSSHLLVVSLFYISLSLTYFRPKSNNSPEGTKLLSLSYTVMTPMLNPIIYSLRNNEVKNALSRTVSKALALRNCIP
Outline: as §1

[8] = tested on: T8, O10A3 C8G
T8 sequence (whole entry): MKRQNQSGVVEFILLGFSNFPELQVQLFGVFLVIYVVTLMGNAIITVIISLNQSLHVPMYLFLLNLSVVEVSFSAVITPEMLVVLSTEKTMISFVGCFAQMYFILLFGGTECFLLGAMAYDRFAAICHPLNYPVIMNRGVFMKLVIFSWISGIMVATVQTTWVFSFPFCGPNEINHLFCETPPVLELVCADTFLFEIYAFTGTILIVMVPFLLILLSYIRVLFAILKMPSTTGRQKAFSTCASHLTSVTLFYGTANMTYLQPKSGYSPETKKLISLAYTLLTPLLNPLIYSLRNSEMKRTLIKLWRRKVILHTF
Outline: as §1

[9] = tested on: T9, O10A6
T9 sequence (whole entry): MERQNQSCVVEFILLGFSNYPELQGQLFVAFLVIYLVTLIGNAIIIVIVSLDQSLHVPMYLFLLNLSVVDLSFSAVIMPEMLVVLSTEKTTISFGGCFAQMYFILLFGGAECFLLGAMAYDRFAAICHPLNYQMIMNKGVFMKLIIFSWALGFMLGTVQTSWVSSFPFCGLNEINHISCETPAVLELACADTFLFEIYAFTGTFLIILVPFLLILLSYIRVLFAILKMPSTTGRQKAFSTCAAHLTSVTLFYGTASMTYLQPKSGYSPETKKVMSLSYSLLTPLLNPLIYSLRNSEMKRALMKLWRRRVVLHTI
Outline: as §1

[10] = tested on: T10, O10AD G65C
T10 sequence (whole entry): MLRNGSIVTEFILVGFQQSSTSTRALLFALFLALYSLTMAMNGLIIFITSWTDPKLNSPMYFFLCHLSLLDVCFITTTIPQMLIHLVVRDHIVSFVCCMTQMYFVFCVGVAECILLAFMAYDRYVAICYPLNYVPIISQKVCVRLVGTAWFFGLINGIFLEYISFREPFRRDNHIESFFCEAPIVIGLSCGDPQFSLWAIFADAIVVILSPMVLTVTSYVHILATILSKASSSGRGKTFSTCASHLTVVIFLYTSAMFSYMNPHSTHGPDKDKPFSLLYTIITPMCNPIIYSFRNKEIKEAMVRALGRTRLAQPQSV
Outline: as §1

[11] = tested on: T11, O10D3 V134A R197K
T11 sequence (whole entry): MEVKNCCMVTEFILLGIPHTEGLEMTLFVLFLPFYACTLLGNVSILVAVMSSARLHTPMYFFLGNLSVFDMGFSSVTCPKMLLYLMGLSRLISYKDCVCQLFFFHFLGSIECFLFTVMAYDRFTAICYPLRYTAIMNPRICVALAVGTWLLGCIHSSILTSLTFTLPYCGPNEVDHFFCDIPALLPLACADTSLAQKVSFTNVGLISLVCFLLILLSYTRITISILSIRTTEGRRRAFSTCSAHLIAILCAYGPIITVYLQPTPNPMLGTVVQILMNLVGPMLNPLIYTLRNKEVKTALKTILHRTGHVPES
Outline: as §1

[12] = tested on: T12, O10G4 L24P V195E
T12 sequence (whole entry): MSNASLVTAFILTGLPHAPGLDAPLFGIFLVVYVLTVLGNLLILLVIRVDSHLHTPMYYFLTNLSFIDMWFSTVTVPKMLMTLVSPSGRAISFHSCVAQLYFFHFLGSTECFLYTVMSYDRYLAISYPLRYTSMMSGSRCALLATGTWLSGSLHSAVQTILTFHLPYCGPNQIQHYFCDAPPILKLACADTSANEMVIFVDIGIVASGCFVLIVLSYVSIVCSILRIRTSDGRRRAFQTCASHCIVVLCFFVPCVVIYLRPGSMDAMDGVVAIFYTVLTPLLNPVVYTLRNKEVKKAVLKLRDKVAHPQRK
Outline: as §1

[13] = tested on: T13, O10G7 A18V P19Q G20A
T13 sequence (whole entry): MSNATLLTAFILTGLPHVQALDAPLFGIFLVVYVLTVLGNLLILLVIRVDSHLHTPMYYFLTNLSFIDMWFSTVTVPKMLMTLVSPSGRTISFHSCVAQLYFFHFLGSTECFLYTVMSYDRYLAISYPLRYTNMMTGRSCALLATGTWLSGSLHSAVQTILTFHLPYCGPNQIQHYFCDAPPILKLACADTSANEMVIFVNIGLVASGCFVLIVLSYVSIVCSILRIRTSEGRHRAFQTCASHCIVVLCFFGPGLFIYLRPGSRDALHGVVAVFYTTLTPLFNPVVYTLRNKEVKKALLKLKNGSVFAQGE
Outline: as §1

[14] = tested on: T14, O10G7 I28V
T14 sequence (whole entry): T13 sequence (whole entry) with V18A, Q19P, A20G, I28V
Outline: as §1

Measured: odorant receptor agonist call

Cc1cnccn1
inactive: [1] | [5]
active: [2] | [3] | [4] | [6]

COC1=C(C)OC(C)C1=O (stereo not given)
inactive: [1] | [3] | [4] | [5] | [6]
active: [2]

CCC1OC(C)=C(O)C1=O (stereo not given)
inactive: [7] | [8] | [9] | [10] | [11] | [12] | [13] | [14]

CC1=NC(C)C(C)S1 (stereo not given)
active: [1] | [2] | [3] | [4] | [5] | [6]
inactive: all other assays above

COc1nccnc1CC(C)C
inactive: [1] | [5]
active: [2] | [3] | [4] | [6]
